Tests used:
[1] = species: Bos taurus; test: Inhibition of beef-brain Na(+)/K(+) ATPase assessed as oxidation of NADH using ATP substrate preincubated for 5 mins
Method in brief: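 Microsomal enzyme from frozen, partially thawed beef brain. Pyruvate kinase/lactate dehydrogenase-coupled system with inhibitor (in water, or DMSO made up with water) preincubated 5 min before adding ATP. NADH oxidation followed photometrically. Final volume 2.95 mL. At least four roughly log-equidistant concentrations, each in duplicate or triplicate. IC50 from linear regression of % inhibition against log concentration.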

[2] = species: Canis lupus familiaris; test: Inhibition of dog-heart microsomal Na(+)/K(+) ATPase using ATP substrate
Method in brief: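 Microsomal enzyme from frozen dog heart in Tris-HCl pH 7.4 containing MgCl2, KCl and NaCl. Preincubated with inhibitor for 5 min, then pyruvate kinase, lactate dehydrogenase, phosphoenolpyruvate and NADH added. Reaction started with ATP; NADH oxidation read photometrically. At least four log-spaced concentrations, each in duplicate or triplicate. Linear regression of % inhibition against log concentration.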

[3] = species: Bos taurus; test: Inhibition of beef-brain Na(+)/K(+) ATPase assessed as oxidation of NADH using ATP substrate at 5 uM preincubated for 5 mins relative to digitoxigenin

| Compound | ID50 [1] [µmol] | ID50 [2] [µmol] | fold change (FC) [3] |
| --- | --- | --- | --- |
| C[C@]12CC[C@](O)(c3ccccc3)C[C@H]1CC[C@@H]1[C@@H]2CC[C@]2(C)[C@@H](C3=CC(=O)OC3)CC[C@]12O | 5.81 | – | – |
| C[C@]12CC[C@@](O)(C(O)CO)C[C@H]1CC[C@@H]1[C@@H]2CC[C@]2(C)[C@@H](C3=CC(=O)OC3)CC[C@]12O (some centres not stated) | 15.4 | 7.8 | 100 |
| C=C[C@]1(O)CC[C@@]2(C)[C@H](CC[C@@H]3[C@@H]2CC[C@]2(C)[C@@H](C4=CC(=O)OC4)CC[C@]32O)C1 | 0.31 | 0.092 | 100 |
| CC[C@]1(O)CC[C@@]2(C)[C@H](CC[C@@H]3[C@@H]2CC[C@]2(C)[C@@H](C4=CC(=O)OC4)CC[C@]32O)C1 | 2.15 | 0.73 | 100 |
| C[C@]12CC[C@H](O)C[C@H]1CC[C@@H]1[C@@H]2CC[C@]2(C)[C@@H](C3=CC(=O)OC3)CC[C@]12O | 0.096 | 0.035 | – |
| C[C@]12CC[C@](O)(C(O)CO)C[C@H]1CC[C@@H]1[C@@H]2CC[C@]2(C)[C@@H](C3=CC(=O)OC3)CC[C@]12O (some centres not stated) | 1.7 | – | – |
| C[C@]12CC[C@@](O)(CC(O)CO)C[C@H]1CC[C@@H]1[C@@H]2CC[C@]2(C)[C@@H](C3=CC(=O)OC3)CC[C@]12O (some centres not stated) | 7.66 | 4.44 | 100 |
| C[C@]12CC[C@@H](O)C[C@H]1CC[C@@H]1[C@@H]2CC[C@]2(C)[C@@H](C3=CC(=O)OC3)CC[C@]12O | 1.17 | – | – |
| CC[C@@]1(O)CC[C@@]2(C)[C@H](CC[C@@H]3[C@@H]2CC[C@]2(C)[C@@H](C4=CC(=O)OC4)CC[C@]32O)C1 | 6.4 | – | – |
| C=CC[C@]1(O)CC[C@@]2(C)[C@H](CC[C@@H]3[C@@H]2CC[C@]2(C)[C@@H](C4=CC(=O)OC4)CC[C@]32O)C1 | 1.25 | 0.55 | 100 |
| C#C[C@@]1(O)CC[C@@]2(C)[C@H](CC[C@@H]3[C@@H]2CC[C@]2(C)[C@@H](C4=CC(=O)OC4)CC[C@]32O)C1 | 2.11 | – | – |
| C[C@]12CC[C@@](O)(C3CO3)C[C@H]1CC[C@@H]1[C@@H]2CC[C@]2(C)[C@@H](C3=CC(=O)OC3)CC[C@]12O (some centres not stated) | 2.03 | 1.1 | 100 |
| C#C[C@]1(O)CC[C@@]2(C)[C@H](CC[C@@H]3[C@@H]2CC[C@]2(C)[C@@H](C4=CC(=O)OC4)CC[C@]32O)C1 | 0.25 | 0.12 | 100 |
| C[C@@]1(O)CC[C@@]2(C)[C@H](CC[C@@H]3[C@@H]2CC[C@]2(C)[C@@H](C4=CC(=O)OC4)CC[C@]32O)C1 | 11.4 | – | – |
| C=CC[C@@]1(O)CC[C@@]2(C)[C@H](CC[C@@H]3[C@@H]2CC[C@]2(C)[C@@H](C4=CC(=O)OC4)CC[C@]32O)C1 | 5.81 | – | – |
| C[C@]12CC[C@@](O)(c3ccccc3)C[C@H]1CC[C@@H]1[C@@H]2CC[C@]2(C)[C@@H](C3=CC(=O)OC3)CC[C@]12O | 2.11 | 0.6 | 100 |
| C[C@]12CC[C@]3(CO3)C[C@H]1CC[C@@H]1[C@@H]2CC[C@]2(C)[C@@H](C3=CC(=O)OC3)CC[C@]12O | 0.74 | – | – |
| C[C@]12CC[C@@]3(CO3)C[C@H]1CC[C@@H]1[C@@H]2CC[C@]2(C)[C@@H](C3=CC(=O)OC3)CC[C@]12O | 0.71 | 0.275 | 100 |
| C[C@]12CC[C@](O)(C3CO3)C[C@H]1CC[C@@H]1[C@@H]2CC[C@]2(C)[C@@H](C3=CC(=O)OC3)CC[C@]12O (some centres not stated) | 3.17 | – | – |
| C[C@]12CC[C@](O)(CC3CO3)C[C@H]1CC[C@@H]1[C@@H]2CC[C@]2(C)[C@@H](C3=CC(=O)OC3)CC[C@]12O (some centres not stated) | 4.06 | – | – |
| C[C@]12CC[C@@](O)(CC3CO3)C[C@H]1CC[C@@H]1[C@@H]2CC[C@]2(C)[C@@H](C3=CC(=O)OC3)CC[C@]12O (some centres not stated) | 3.65 | 1.69 | 100 |
| C[C@]12CC[C@](O)(CC(O)CO)C[C@H]1CC[C@@H]1[C@@H]2CC[C@]2(C)[C@@H](C3=CC(=O)OC3)CC[C@]12O (some centres not stated) | 2.34 | – | – |
| C[C@]1(O)CC[C@@]2(C)[C@H](CC[C@@H]3[C@@H]2CC[C@]2(C)[C@@H](C4=CC(=O)OC4)CC[C@]32O)C1 | 0.92 | 0.32 | 100 |
| C=C[C@@]1(O)CC[C@@]2(C)[C@H](CC[C@@H]3[C@@H]2CC[C@]2(C)[C@@H](C4=CC(=O)OC4)CC[C@]32O)C1 | 6.68 | – | – |

Reference: ChEMBL document CHEMBL3244036, “Inhibition of beef-brain and dog-heart (Na+ + k+) activated adenosine triphosphatase by carbon-3 branched cardenolides” (J Med Chem, 1978)
